Data set [1] deals with Rattus norvegicus. As to the kind of experiment: Antiinflammatory activity in Wistar rat model of BR103-induced paw edema assessed as increase in number of intact mast cells at 10 mg/kg, po administered via gavage pretreated for 2 hrs followed by BR103 challenge and measured after 30 mins by alcian blue/safranin O staining-based histopathological analysis. The class given is functional, organism-based. In outline:
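Male Wistar rats 7–8 weeks old, given 10 mg/kg p.o. in olive oil 2 h before i.pl. BR103 (350 μg/paw). Sham/control received olive oil. Left paw plantar tissue taken 30 min after agonist and fixed in formalin. Frozen 5 μm sections stained with alcian blue/safranin O, or immunostained for tryptase, histamine or ED1. Positive cells quantified; n = 5 per group, one-way ANOVA.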

In data set [2] the target is T1, C3a anaphylatoxin chemotactic receptor (Homo sapiens) (UniProt Q16581).
T1 sequence (whole entry): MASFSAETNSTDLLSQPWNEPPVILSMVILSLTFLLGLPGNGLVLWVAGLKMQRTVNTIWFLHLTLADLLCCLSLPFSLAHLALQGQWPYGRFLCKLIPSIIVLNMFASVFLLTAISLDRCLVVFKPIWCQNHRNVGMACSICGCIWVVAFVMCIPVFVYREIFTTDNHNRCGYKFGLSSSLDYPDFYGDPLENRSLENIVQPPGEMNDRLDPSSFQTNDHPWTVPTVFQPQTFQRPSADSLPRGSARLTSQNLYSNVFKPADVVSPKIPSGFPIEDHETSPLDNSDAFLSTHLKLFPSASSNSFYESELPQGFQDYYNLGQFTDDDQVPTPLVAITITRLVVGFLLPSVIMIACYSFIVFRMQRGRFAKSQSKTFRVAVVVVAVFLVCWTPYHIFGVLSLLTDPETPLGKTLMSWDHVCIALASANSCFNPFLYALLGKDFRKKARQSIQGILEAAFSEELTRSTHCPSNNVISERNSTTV
As to the kind of experiment: Antagonist activity at C3a receptor in human MDM cells assessed as inhibition of C3a-induced intracellular calcium release preincubated for 30 mins followed by C3a addition and measured at 1 sec interval for => 200 secs by Fluo-3 AM dye-based FLIPR assay. The class given is functional, cell-based. In outline:
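Macrophages were derived from CD14⁺ monocytes (M-CSF, 7 days) and dye-loaded with 4 μM Fluo-3 AM for 1 h at 37 °C in HBSS/probenecid/HEPES, pH 7.4. Antagonist was preincubated for 30 min at 37 °C before addition of synthetic full-length human C3a (100 nM). FLIPR fluorescence was read at ex 495/em 520 nm. Percent response was plotted against log concentration; n ≥ 3.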
On the technique in general: Calcium flux is commonly read through the fluorescence of an indicator in the cells.

Data set [3] deals with Rattus norvegicus. As to the kind of experiment: Antiinflammatory activity in Wistar rat model of BR103-induced paw edema assessed as reduction in Tnf gene expression at 10 mg/kg, po administered via gavage pretreated for 2 hrs followed by BR103 challenge and measured after 30 mins by SYBR green dye based RT-PCR analysis. It counts as functional, organism-based. A digest of the protocol: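 Rats given 10 mg/kg p.o. in olive oil 2 h before i.pl. BR103 (350 μg/paw). Paws collected 0.5 h after agonist and homogenized in TRIsure for RNA. qPCR run in duplicate, normalized to Hprt, with fold change relative to sham. n = 3–5 male Wistar rats per group.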

Data set [4] is described as follows: Clearance in Wistar rat at 1 mg/kg, iv by LC-MS/MS analysis. Conditions: in vivo. It counts as ADME, organism-based. In outline: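 Male Wistar rats with jugular vein catheter, fasted overnight; dosed p.o. by gavage in olive oil or i.v. via catheter in 50% DMSO. Blood drawn from conscious unrestrained rats 5 min before dosing, then 5, 15, 30 min and 1–8 h after. Volume replaced with heparinized saline. Rats fed after 4 h sample. n = 3 per route.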

Our source for the Activity, inhibition and clearance values is ChEMBL document CHEMBL4376878, “Potent Thiophene Antagonists of Human Complement C3a Receptor with Anti-Inflammatory Activity” (J Med Chem, 2020).

Calls of active or inactive are those of the source. The calls are words filed in the database; no cut-off is given here.

As usually defined, the clearance is a measure of how efficiently the substance is removed, as volume per time.

Regarding `Cc1cc(C(c2ccc(Cl)cc2)c2ccc(Cl)cc2)sc1C(=O)N[C@@H](CCCNC(=N)N)C(=O)O`, the result in data set [1] and in data set [3] was Active. The inhibition result in data set [2] is “Dose-dependent effect”. In addition, the clearance in data set [4] amounted to 4.4 mL/min/kg.
